# Results collected from several papers.
# Target: Muscarinic acetylcholine receptor M4 (CHRM4, Homo sapiens, UniProt P08173)
# Sequence (P08173 1-479, as in one of the studies): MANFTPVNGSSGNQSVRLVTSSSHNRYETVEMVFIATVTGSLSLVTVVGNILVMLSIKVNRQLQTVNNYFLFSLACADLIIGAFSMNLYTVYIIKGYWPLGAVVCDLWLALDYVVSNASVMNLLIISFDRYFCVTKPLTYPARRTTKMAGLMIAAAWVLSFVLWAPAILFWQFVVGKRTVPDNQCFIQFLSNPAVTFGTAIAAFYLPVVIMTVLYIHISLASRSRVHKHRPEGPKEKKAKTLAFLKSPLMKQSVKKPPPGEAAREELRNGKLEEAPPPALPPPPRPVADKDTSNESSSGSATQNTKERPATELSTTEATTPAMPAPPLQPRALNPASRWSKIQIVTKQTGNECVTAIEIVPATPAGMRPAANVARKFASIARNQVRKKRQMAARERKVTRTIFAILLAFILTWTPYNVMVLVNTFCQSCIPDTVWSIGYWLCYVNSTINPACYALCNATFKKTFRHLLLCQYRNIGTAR
SMILES,test,conditions,inhibition [%]
Cn1cncc1[C@@](O)(COc1ccc(C#N)cc1-c1ccc(OC(F)(F)F)cc1)c1ccc(C#N)cc1,ligand displacement,10 µM,-9.7
CN1CC[C@@]2(C)c3cc(OC(=O)Nc4ccccc4)ccc3N(C)[C@@H]12,"ligand displacement, radioligand",10 µM,0.3
Cc1ncc(C)n2nc(/C=C/c3nc(N4CCCC4)cc(N4CCOCC4)n3)nc12,ligand displacement,10 µM,47
N#CC1(c2ccccn2)CCN(Cc2cc(C(=O)O)c(=O)n3ccccc23)CC1,cell-free assay,10 µM,-2.36
C[C@H](C(=O)N[C@H]1COc2ccccc2[C@@H]1S(C)(=O)=O)c1ccc(F)cc1,cell-free assay,10 µM,6
COCc1c(-c2cc3cc(C)cc(OC)c3s2)c2c(N)ncnn2c1CN1CCNC(=O)C1,"ligand displacement, radioligand",10 µM,6
c1ccc(C(NCCNC(c2ccccc2)c2ccccc2)c2ccccc2)cc1,cell-free assay,10 µM,32
O=C(Nc1cccnn1)N1CCN([C@@H]2CCOc3cc(C(F)(F)F)ccc32)CC1,cell-free assay,20 µM,15
